ChEMBL document CHEMBL1125231, “Synthesis, peroxidating ability, and antineoplastic evaluation of 1-[(aminoalkyl)amino]-4-hydroxy-10-imino-9-anthracenones” (J Med Chem, 1991)
Converted amounts (≈) assume the structure as drawn.

Tests used:
L1210 = test: Effective concentration against inhibition of L1210 mouse leukemia cells in tissue culture; format: functional, cell-based
Method in brief: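 L1210 mouse leukemia cells seeded at 0.05 × 10^6 cells/mL. Compounds, as hydrochlorides dissolved in 50% ethanol, added at four concentrations. Growth over 48 h measured by cellular protein content. EC50 taken as the concentration giving 50% inhibition of 48-h growth.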

[1] = The capacity to stimulate NADH oxidation was determined.; format: functional
Method in brief: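 Cell-free NADH oxidation in 1 mL of 0.05 M Tris-HCl, pH 7.2, with 100 µM compound (hydrochloride), 100 µM NADH and 1 unit/mL NADH dehydrogenase. NADH consumption started by adding the enzyme. Rate expressed as µmol/min.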

P388 [2] = test: In vivo inhibitory activity against P388 murine leukemia cells and the ratio of medium survival time expressed as percent of untreated controls (%T/C) at dose of 15 mg/kg (7/7*); format: functional, Mus musculus
P388 [3] = test: In vivo inhibitory activity against P388 murine leukemia cells and the ratio of medium survival time expressed as percent of untreated controls (%T/C) at dose of 7.5 mg/kg (7/7*); format: functional, Mus musculus
P388 [4] = test: In vivo inhibitory activity against P388 murine leukemia cells and the ratio of medium survival time expressed as percent of untreated controls (%T/C) at doses of 60,30mg/kg (7/7*); format: functional, Mus musculus
P388 [5] = test: In vivo inhibitory activity against P388 murine leukemia cells and the ratio of medium survival time expressed as percent of untreated controls (%T/C) at dose of 3.78, 1.87 mg/kg (7/7*); format: functional, Mus musculus
P388 [6] = test: In vivo inhibitory activity against P388 murine leukemia cells and the ratio of medium survival time expressed as percent of untreated controls (%T/C) at dose of 80 mg/kg (7/7*); format: functional, Mus musculus
P388 [7] = test: In vivo inhibitory activity against P388 murine leukemia cells and the ratio of medium survival time expressed as percent of untreated controls (%T/C) at doses of 10,5,2,5 mg/kg (7/7*); format: functional, Mus musculus
P388 [8] = test: In vivo inhibitory activity against P388 murine leukemia cells and the ratio of medium survival time expressed as percent of untreated controls (%T/C) at doses of 40,20mg/kg (7/7*); format: functional, Mus musculus
P388 [9] = test: In vivo inhibitory activity against P388 murine leukemia cells and the ratio of medium survival time expressed as percent of untreated controls (%T/C) at dose of 12.5 mg/kg (6/6*); format: functional, Mus musculus
P388 [10] = test: In vivo inhibitory activity against P388 murine leukemia cells and the ratio of medium survival time expressed as percent of untreated controls (%T/C) at dose of 25 mg/kg (6/6*); format: functional, Mus musculus
P388 [11] = test: In vivo inhibitory activity against P388 murine leukemia cells and the ratio of medium survival time expressed as percent of untreated controls (%T/C) at dose of 3.12 mg/kg (6/6*); format: functional, Mus musculus
P388 [12] = test: In vivo inhibitory activity against P388 murine leukemia cells and the ratio of medium survival time expressed as percent of untreated controls (%T/C) at dose of 6.25 mg/kg (6/6*); format: functional, Mus musculus
P388 [13] = test: In vivo inhibitory activity against P388 murine leukemia cells and the ratio of medium survival time expressed as percent of untreated controls (%T/C) at dose of 10 mg/kg (6/6*); format: functional, Mus musculus
P388 [14] = test: In vivo inhibitory activity against P388 murine leukemia cells and the ratio of medium survival time expressed as percent of untreated controls (%T/C) at dose of 2.5 mg/kg (6/6*); format: functional, Mus musculus
P388 [15] = test: In vivo inhibitory activity against P388 murine leukemia cells and the ratio of medium survival time expressed as percent of untreated controls (%T/C) at dose of 20 mg/kg (6/6*); format: functional, Mus musculus
P388 [16] = test: In vivo inhibitory activity against P388 murine leukemia cells and the ratio of medium survival time expressed as percent of untreated controls (%T/C) at dose of 80 mg/kg (5/6*); format: functional, Mus musculus
P388 [17] = test: In vivo inhibitory activity against P388 murine leukemia cells and the ratio of medium survival time expressed as percent of untreated controls (%T/C) at dose of 40 mg/kg (6/6*); format: functional, Mus musculus
P388 [18] = test: In vivo inhibitory activity against P388 murine leukemia cells and the ratio of medium survival time expressed as percent of untreated controls (%T/C) at dose of 5 mg/kg (6/6*); format: functional, Mus musculus
P388 [19] = test: In vivo inhibitory activity against P388 murine leukemia cells and the ratio of medium survival time expressed as percent of untreated controls (%T/C) at dose of 10 mg/kg (7/7*); format: functional, Mus musculus
P388 [20] = test: In vivo inhibitory activity against P388 murine leukemia cells and the ratio of medium survival time expressed as percent of untreated controls (%T/C) at doses of 80,40,20mg/kg (7/7*); format: functional, Mus musculus
P388 [21] = test: In vivo inhibitory activity against P388 murine leukemia cells and the ratio of medium survival time expressed as percent of untreated controls (%T/C) at dose of 2.5 mg/kg (7/7*); format: functional, Mus musculus
P388 [22] = test: In vivo inhibitory activity against P388 murine leukemia cells and the ratio of medium survival time expressed as percent of untreated controls (%T/C) at dose of 5 mg/kg (7/7*); format: functional, Mus musculus
P388 [23] = test: In vivo inhibitory activity against P388 murine leukemia cells and the ratio of medium survival time expressed as percent of untreated controls (%T/C) at dose of 12.5 mg/kg (7/7*); format: functional, Mus musculus
P388 [24] = test: In vivo inhibitory activity against P388 murine leukemia cells and the ratio of medium survival time expressed as percent of untreated controls (%T/C) at dose of 25 mg/kg (7/7*); format: functional, Mus musculus
P388 [25] = test: In vivo inhibitory activity against P388 murine leukemia cells and the ratio of medium survival time expressed as percent of untreated controls (%T/C) at doses of 6.25,3.12,1.56mg/kg (7/7*); format: functional, Mus musculus
P388 [26] = test: In vivo inhibitory activity against P388 murine leukemia cells and the ratio of medium survival time expressed as percent of untreated controls (%T/C) at dose of 50 mg/kg (7/7*); format: functional, Mus musculus

Compound CN(C)CCNc1ccc(O)c2c1C(=O)c1ccccc1C2=O has an EC50 (L1210) of 0.33 µg/mL (≈ 1.06 µM), an NADH oxidation [1] of 25.7 µM/min and a T/C (P388 [2]) of 109%. The T/C (P388 [3]) was 100%, the T/C (P388 [4]) was 117% and the T/C (P388 [5]) was 91%.
CN(C)CCNc1ccc(O)c2c1C(=O)c1ccccc1C2=N showed an EC50 (L1210) of 2.21 µg/mL (≈ 7.14 µM), an NADH oxidn [1] of 17.7 µM/min and a T/C (P388 [6]) of 125%. It also gave a T/C (P388 [7]) of 92% and a T/C (P388 [8]) of 100%.
Compound COc1cccc2c1C(=N)c1c(O)ccc(NCCNCCO)c1C2=O has an EC50 (L1210) of 2.8 µg/mL (≈ 7.88 µM).
NCCNc1ccc(O)c2c1C(=O)c1ccccc1C2=O gave an EC50 (L1210) of 0.24 µg/mL (≈ 0.85 µM) and an NADH oxidation [1] of 25.7 µM/min.
With O=C1c2ccccc2C(=O)c2c(NCCNCCO)ccc(NCCNCCO)c21 [AMETANTRONE] the EC50 (L1210) was 0.21 µg/mL (≈ 0.509 µM), the NADH oxidation [1] was 28.9 µM/min and the T/C (P388 [9]) was 300%. The T/C (P388 [10]) was 200%, the T/C (P388 [11]) was 190% and the T/C (P388 [12]) was 210%.
N=C1c2ccccc2C(=O)c2c(NCCN)ccc(O)c21 gave an EC50 (L1210) of 0.89 µg/mL (≈ 3.16 µM), an NADH oxidn [1] of 20.9 µM/min and a T/C (P388 [13]) of 118%. For the same compound, the T/C (P388 [14]) was 100%, the T/C (P388 [15]) was 109% and the T/C (P388 [16]) was 55%. It also gave a T/C (P388 [17]) of 118% and a T/C (P388 [18]) of 109%.
With N=C1c2ccccc2C(=O)c2c(NCCNCCO)ccc(O)c21 the EC50 (L1210) was 1.43 µg/mL (≈ 4.4 µM), the NADH oxidn [1] was 19.3 µM/min and the T/C (P388 [19]) was 150%. For the same compound, the T/C (P388 [20]) was 160%, the T/C (P388 [21]) was 120% and the T/C (P388 [22]) was 130%.
In the case of O=C1c2ccccc2C(=O)c2c(NCCNCCO)ccc(O)c21, the EC50 (L1210) is reported as 0.27 µg/mL (≈ 0.827 µM), the NADH oxidation [1] is reported as 28.9 µM/min and the T/C (P388 [23]) is reported as 109%. It also gave a T/C (P388 [24]) of 117%, a T/C (P388 [25]) of 100% and a T/C (P388 [26]) of 127%.
